Measured values from different studies.
GLP1R: Glucagon-like peptide 1 receptor (GLP1R, Homo sapiens, UniProt P43220)
DRD3: D(3) dopamine receptor (DRD3, Homo sapiens, UniProt P35462)

| Compound | target | effect on | action | technique | setting | endpoint | value |
| --- | --- | --- | --- | --- | --- | --- | --- |
| O=C(Nc1cccc(-c2ccn3c(CC4CC4)nnc3c2C(F)(F)F)c1)c1ccc(S(=O)(=O)F)cc1 | Metabotropic glutamate receptor 5 (GRM5, Homo sapiens, UniProt P41594) | calcium signal | agonist | – | – | EC50 | > 50100 nM |
| CC[C@H](C)[C@H](NC(=O)[C@H](Cc1ccccc1)NC(=O)[C@H](CC(=O)O)NC(=O)[C@H](CCCCN)NC(=O)[C@H](C)NC(=O)[C@H](C)NC(=O)[C@H](CCC(N)=O)NC(=O)CNC(=O)[C@H](CCC(=O)O)NC(=O)[C@H](CC(C)C)NC(=O)[C@H](Cc1ccc(O)cc1)NC(=O)[C@H](CO)NC(=O)[C@H](CO)NC(=O)[C@@H](NC(=O)[C@H](CC(=O)O)NC(=O)[C@H](CO)NC(=O)[C@@H](NC(=O)[C@H](Cc1ccc(O)cc1)NC(=O)[C@@H](NC(=O)CNC(=O)[C@H](CC(=O)O)NC(=O)[C@H](C)NC(=O)[C@@H](N)Cc1c[nH]cn1)[C@@H](C)O)[C@@H](C)O)[C@@H](C)CC)C(=O)N[C@@H](C)C(=O)N[C@@H](Cc1c[nH]c2ccccc12)C(=O)N[C@@H](CC(C)C)C(=O)N[C@@H](CCSC)C(=O)N[C@@H](CC(N)=O)C(=O)NCC(=O)N[C@@H](CCCNC(=N)N)C(=O)NCC(=O)O | GLP1R | reporter gene | agonist | luciferase | – | EC50 | 0.583 nM |
| CO[C@H]1C[C@H](O[C@H]2[C@H](C)O[C@@H](O[C@@H]3/C(C)=C/C[C@@H]4C[C@@H](C[C@]5(C=C[C@H](C)[C@@H](C6CCCCC6)O5)O4)OC(=O)[C@@H]4C=C(C)[C@@H](O)[C@H]5OC/C(=C\C=C\[C@@H]3C)[C@]54O)C[C@@H]2OC)O[C@@H](C)[C@@H]1O | Nuclear receptor subfamily 1 group I member 3 (Homo sapiens, UniProt Q14994) | reporter gene | antagonist | – | – | IC50 | 43200 nM |
| CCCC[C@@H](NC(=O)[C@@H](N)Cc1ccc(O)cc1)C(=O)NCC(=O)N[C@@H](Cc1ccc(F)cc1)C(=O)N(C)CCC[C@@]1(c2ccc(F)cc2)OCc2cc(C#N)ccc21 | DRD3 | ligand displacement | – | radioligand | – | Ki | 4300 nM |
| C/C(N)=N\C(=N/S(=O)(=O)c1ccc(C(F)(F)F)cc1)N1C[C@H](c2ccccc2)C(c2ccc(Cl)cc2)=N1 | Cannabinoid receptor 1 (Cnr1, Mus musculus, UniProt P47746) | ligand displacement | – | radioligand | cell membranes | Ki | 2.3 nM |
| C[C@H]1COCCN1c1nc(NCc2cccnc2C(F)(F)F)c2cccnc2n1 | A-type voltage-gated potassium channel KCND3 (KCND3, Homo sapiens, UniProt Q9UK17) | ion current | inhibitor | – | – | IC50 | > 33000 nM |
| Cc1cccc(-c2ccnc3c(C(N)=O)cnn23)c1 | Toll-like receptor 8 (TLR8, Homo sapiens, UniProt Q9NR97) | reporter gene | – | – | – | IC50 | 67 nM |
| COc1ncccc1-c1cnn2ccc(N3CCN(C(=O)OC(C)C)CC3)nc12 | Glutamate NMDA receptor; GRIN1/GRIN2B (GRIN1/GRIN2B, Homo sapiens, UniProt Q05586+Q13224) | ion current | inhibitor | – | – | IC50 | > 25000 nM |
| CC(C)[C@@H]1NC(=O)[C@H](CO)NC(=O)[C@H](CO)NC(=O)[C@H](CO)N(C)C(=O)[C@H](CC(=O)O)NC(=O)[C@H](CO)NC(=O)[C@H](Cc2ccccc2)NC(=O)CSC[C@@H](C(=O)NCC(N)=O)NC(=O)[C@H](CC(N)=O)NC(=O)[C@H](CCCNC(=N)N)NC(=O)[C@H](Cc2ccc(-c3ccccc3)cc2)NC(=O)[C@H](Cc2ccc(-c3ccccc3)cc2)NC(=O)[C@H](CC(N)=O)NC(=O)[C@@H]2CCCN2C1=O | Protein Mdm4 (MDM4, Homo sapiens, UniProt O15151) | ligand displacement | – | TR-FRET | – | IC50 | 835 nM |
| CSCC[C@H](NC(=O)[C@H](CCC(=O)O)NC(=O)[C@@H]1CCCN1C(=O)[C@@H](NC(=O)[C@@H]1CCCN1)[C@@H](C)O)C(=O)N[C@@H](CCCNC(=N)N)C(=O)N[C@@H](CCC(=O)O)C(=O)N[C@@H](CCCCN)C(=O)N[C@@H](CC(C)C)C(=O)N[C@H]1CSSC[C@@H]2NC(=O)[C@@H](NC(=O)[C@H](CC(C)C)NC(=O)[C@@H](NC(=O)[C@H](CCC(N)=O)NC(=O)[C@H](CC(C)C)NC(=O)[C@H](CC(=O)O)NC(=O)[C@@H]3CCC(=O)N3)[C@@H](C)O)CSSC[C@H](NC(=O)CNC(=O)[C@H](CC(=O)O)NC(=O)[C@H]([C@@H](C)O)NC2=O)C(=O)N[C@@H](CO)C(=O)N[C@@H](CCSC)C(=O)N[C@@H]([C@@H](C)O)C(=O)N[C@@H](CC(=O)O)C(=O)N[C@@H](CC(C)C)C(=O)N[C@@H](CO)C(=O)N[C@@H](C)C(=O)N[C@@H](CC(C)C)C(=O)N[C@H](C(=O)O)CSSC[C@@H](C(=O)NCC(=O)NCC(=O)N2CCC[C@H]2C(=O)N[C@@H](CCCNC(=N)N)C(=O)N[C@@H](Cc2c[nH]c3ccccc23)C(=O)N[C@@H](CO)C(=O)N[C@H](C(=O)N[C@@H](CCC(=O)O)C(=O)N[C@@H](C)C(=O)O)[C@@H](C)O)NC(=O)[C@H](C(C)C)NC(=O)[C@H](CCCNC(=N)N)NC(=O)[C@H](C(C)C)NC(=O)[C@H](CC(C)C)NC(=O)[C@H](C)NC(=O)[C@H](CCCNC(=N)N)NC(=O)[C@H](C(C)C)NC(=O)[C@H](Cc2ccccc2)NC(=O)[C@H](Cc2c[nH]cn2)NC(=O)[C@H](Cc2c[nH]cn2)NC(=O)CNC1=O | Relaxin receptor 2 (RXFP2, Homo sapiens, UniProt Q8WXD0) | ligand displacement in cells | – | – | – | Ki | 0.708 nM |
| CC[C@H](C)[C@H](NC(=O)[C@H](Cc1ccccc1)NC(=O)[C@H](CCC(=O)O)NC(=O)[C@H](CCCCN)NC(=O)[C@H](C)NC(=O)[C@H](C)NC(=O)[C@H](CCC(N)=O)NC(=O)CNC(=O)[C@H](CCC(=O)O)NC(=O)[C@H](CC(C)C)NC(=O)[C@H](Cc1ccc(O)cc1)NC(=O)[C@H](CO)NC(=O)[C@@H](NC(=O)[C@@H](NC(=O)[C@H](CC(=O)O)NC(=O)[C@H](CO)NC(=O)[C@@H](NC(=O)[C@H](Cc1ccc(O)cc1)NC(=O)[C@@H](NC(=O)CNC(=O)[C@H](CCC(=O)O)NC(=O)[C@H](C)NC(=O)[C@@H](N)Cc1c[nH]cn1)[C@@H](C)O)[C@@H](C)O)[C@@H](C)CC)[C@@H](C)O)C(=O)N[C@@H](C)C(=O)N[C@@H](Cc1c[nH]c2ccccc12)C(=O)N[C@@H](CC(C)C)C(=O)N[C@H](C(=O)N[C@@H](CC(N)=O)C(=O)NCC(=O)N[C@@H](CCCNC(=N)N)C(=O)NCC(=O)O)C(C)C | GLP1R | reporter gene | agonist | luciferase | – | EC50 | 0.863 nM |
| CC(CCc1ccc(O)cc1)NCCc1ccc(O)c(O)c1 (centres unmarked) | DRD3 | ligand displacement | – | radioligand | – | IC50 | 530 nM |
| CC(C)[C@@H](Nc1nc(Cl)nc2c1ncn2[C@H]1[C@H](O)[C@H](O)[C@]2(CN)C[C@H]12)C1CC1 | DRD3 | ligand displacement | – | radioligand | – | Ki | 3470 nM |
| CC[C@H](C)[C@H](NC(=O)[C@H](CC(C)C)NC(=O)[C@H](Cc1c[nH]c2ccccc12)NC(=O)[C@H](CCCCN)NC(=O)[C@H](CC(C)C)NC(=O)[C@H](Cc1ccccc1)NC(=O)[C@H](CCC(=O)O)NC(=O)[C@H](CCC(N)=O)NC(=O)[C@@H](NC(=O)[C@H](C)NC(=O)[C@H](CC(C)C)NC(=O)[C@H](CC(=O)O)NC(=O)[C@H](CC(=O)O)NC(=O)[C@H](CC(C)C)NC(=O)[C@H](CC(C)C)NC(=O)[C@H](CCCCN)NC(=O)[C@H](CC(N)=O)NC(=O)[C@H](Cc1ccc(O)cc1)NC(=O)[C@H](CC(=O)O)NC(=O)[C@H](CO)NC(=O)[C@@H](NC(=O)[C@H](Cc1ccccc1)NC(=O)[C@@H](NC(=O)CNC(=O)[C@H](CC(=O)O)NC(=O)[C@H](C)NC(=O)[C@@H](N)Cc1c[nH]cn1)[C@@H](C)O)[C@@H](C)O)[C@@H](C)O)C(=O)N[C@@H](CC(N)=O)C(=O)N[C@@H](CCC(N)=O)C(=O)N[C@@H](CCCCN)C(=O)N[C@H](C(=O)N[C@H](C(=O)N[C@@H](CCC(N)=O)C(=O)O)[C@@H](C)O)C(C)C | GLP1R | reporter gene | agonist | luciferase | – | EC50 | 1.5 nM |
